# High-throughput results (PubChem BioAssay)
# A selection: hits, their analogues and other compounds. The true share with any hit is near 1.5%.
# MDM2 E3 inh: blocks human Mdm2 ubiquitin ligase activity; 0.11% of 210,000 active; Q00987; signal enhancement, % at 5 µM; cell-based MDM2 ubiquitination luciferase reporter, 2 h; 0 = plate control, 100 = twice control, blank-subtracted;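 active = signal enhancement of 30% or more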;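 also: luminescence tracks abundance of the self-degrading MDM2-luciferase fusion protein; higher signal means inhibition of MDM2 E3 ligase activity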
# Target sequence (Q00987 whole entry, looked up, the tested form may be a part): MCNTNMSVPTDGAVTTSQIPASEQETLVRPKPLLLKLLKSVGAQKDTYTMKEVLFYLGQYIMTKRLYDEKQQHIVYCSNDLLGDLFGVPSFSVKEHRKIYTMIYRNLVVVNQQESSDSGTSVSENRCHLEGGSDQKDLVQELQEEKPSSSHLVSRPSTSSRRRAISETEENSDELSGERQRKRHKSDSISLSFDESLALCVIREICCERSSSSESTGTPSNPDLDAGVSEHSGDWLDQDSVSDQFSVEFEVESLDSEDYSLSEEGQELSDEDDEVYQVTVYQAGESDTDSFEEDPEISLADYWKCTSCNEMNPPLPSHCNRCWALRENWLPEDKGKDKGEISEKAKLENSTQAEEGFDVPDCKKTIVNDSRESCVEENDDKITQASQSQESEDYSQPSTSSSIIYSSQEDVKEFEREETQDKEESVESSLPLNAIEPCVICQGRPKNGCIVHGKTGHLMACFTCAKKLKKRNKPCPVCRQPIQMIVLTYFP
#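 Assay system: stable mammalian line carrying autodegrading MDM2–luciferase fusion reporter; amount: 2000 cells seeded into each well; buffer or medium: DMEM; benchmarks: plate control and blank wells; signal: luciferase luminescence; timing: 2 h compound exposure at 37 °C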
# Wee1 degr inh: inhibitors of human Wee1 degradation; P30291; HeLa Luc-Wee1K328M stability, luciferase luminescence; 100% = proteasome inhibitor MG132 effect; reporter increase, % at 5 µM; 1.2% of 220,000 active;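 active = activation above the mean of all tested compounds plus 3 SD, set per screening run, cut at about 8.8% in these data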;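 also: cells exposed to compound for 20 h before luminescence read; 0% = DMSO alone and 100% = MG132 at 30 µM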
# m-calpain inh: calpain II (pig) inhibition | AID 1236 | inhibition, % at 16 µM | purified calpain II, fluorogenic peptide substrate, 30 min | 0.37% of 220,000 active;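 active = inhibition above about 50%, limit read from the data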
# Pf gamet viab: inhibitors of late stage P. falciparum gametocyte viability | P. falciparum stage V gametocytes, ATP luminescence, 24 h | inhibition, % at 10.9 µM | 0.065% of 150,000 active | AID 743093;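 active = inhibition above the mean plus 3 SD of compounds within the control limits, set per campaign, cut at about 38% in these data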;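 also: 0% = DMSO wells and 100% = medium only without gametocytes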
# Hsp70 activator: transcriptional activators of Hsp70 | HeLa Hsp70 promoter luciferase reporter, luminescence; scaled: vehicle 0, proteasome-inhibitor control 100% | activation, % at 10 µM | 0.04% of 200,000 active | AID 1203;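 active = activation above the mean across all tested compounds plus 3 SD, cutoff set per campaign, cut at about 5.5% in these data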;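 also: 100% = MG132 at 30 µM as the positive control and 0% = DMSO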
# Wee1 degr conf: human Wee1 degradation inhibition, confirmation; shares compounds with Wee1 degr inh; HeLa Luc-Wee1K328M degradation, luminescence; vehicle 0%, proteasome-blocked wells 100%; activation, % at 5 µM; 4% of 1,100 active; in the data active = activation above about 8.9%
# The depositor's hits bear a star; . = not tested or not shown.
SMILES,MDM2 E3 inh,Wee1 degr inh,m-calpain inh,Pf gamet viab,Hsp70 activator,Wee1 degr conf
COc1cc(C)ccc1OCCCCOc1ccccc1C(C)=O,-7,16*,10,18,0,-2
O=C(Cn1cc(S(=O)(=O)Cc2ccccc2)c2ccccc21)Nc1ccccc1,-5,1,-33,.,0,.
Nc1[nH]c(N=NC(=O)c2ccccc2O)c2ccccc12,-21,14*,11,22,0,2
CCC1CCCCN1C(=S)NC1CCCCC1 (stereo not given),-9,14*,-5,-17,0,1
CCOC(=O)c1cnc2ccc(OC)cc2c1NCc1ccccc1,3,13*,8,-10,0,0
COc1ccc(-c2coc3cc(OC)cc(O)c3c2=O)cc1,-21,2,1,12,0,.
COC(=O)CSc1nnc(Cc2ccccc2)n1-c1ccc(C)cc1,-3,0,-4,.,0,.
Cc1cc(C)n(C(=O)c2ccc(C)c(S(=O)(=O)N3CCCCC3)c2)n1,-2,24*,14,.,0,-1
CCOC(=O)c1ccc(NC(=S)Nc2cccc(N)n2)cc1,1,18*,27,-4,.,1
O=C(Oc1ccccc1N1C(=O)C2CCCCC2C1=O)c1ccccc1 (stereo not given),0,3,6,15,0,.
O=C1CCCN1CCC12CC3CC(CC(C3)C1)C2,-5,12*,11,.,0,2
O=C(CCC1CCCC1)N1CCC(N2CCCCCC2)CC1,-14,12*,18,.,0,3
CCN(CC)C(=O)c1[nH]cnc1C(=O)NCC(=O)OCc1ccccc1,.,.,.,4,.,.
CCOc1ccc(CNC2CCCCCCC2)cc1OC,.,.,.,5,.,.
O=C(O)COc1ccccc1/C=N/NC(=O)c1cc(-c2ccccc2)nc2ccccc12,-4,-1,-6,23,.,.
COc1ccc(NC(=S)Nc2ccccc2C(F)(F)F)cc1,-18,17*,-24,6,0,1
CCCCCCCN1CCC(=O)N([C@H](CO)CC(C)C)CC1,.,.,.,-4,.,.
CC(=O)NC1=NN(C(C)=O)C(c2ccc(C)cc2)S1 (stereo not given),5,12*,-1,-76,0,0
NC(=O)CC(NC(=O)Cc1cccc2ccccc12)c1ccc(NCCCN2CCCC2=O)c([N+](=O)[O-])c1 (stereo not given),.,.,.,9,.,.
O=C(NCc1cccs1)c1cc(-c2ccccc2)nc2ccccc12,-10,0,8,10,0,.
CCCc1ccc(C(=O)NC(=O)c2ccccc2O)cc1,-41,3,-2,-1,.,.
CC(C)(C)c1cc(NS(=O)(=O)c2cccs2)no1,.,.,.,14,.,.
CCCC[C@@H]1CCCO[C@@](C(=O)NCc2ccc(C)o2)(C(F)(F)F)C1,.,.,.,-5,.,.
C=CCc1cccc2cc(C(=O)NC3CCCCC3)c(=O)oc12,-12,17*,12,.,0,-1
Cc1cc(OCc2nnc(SC(C)C(=O)O)n2Cc2ccccc2)ccc1Cl (stereo not given),-1,18*,-58,-5,0,-1
SMILES,MDM2 E3 inh,Wee1 degr inh,m-calpain inh,Pf gamet viab,Hsp70 activator,Wee1 degr conf
Cc1ccc(C(=O)NCC(=O)OCC(=O)Nc2cc(C)c(C)cc2[N+](=O)[O-])cc1,-3,-1,5,-11,0,.
Cc1ccc(NC(=O)c2cccc(F)c2)cc1S(=O)(=O)N1CCCCCC1,-2,14*,-9,.,0,0
C#CCN(CC=C)C(=O)CCc1nnc(COc2ccccc2)o1,-3,16*,-2,19,1,4
Cc1ccc(NC(=O)CN(C)Cc2nc3ccccc3c(=O)[nH]2)c(Br)c1,-5,11*,12,4,-1,4
C#CCOCCOCCOCCNc1nc(OC)nc(N2CCN(C(=O)[C@H](CCC(=O)O)n3cc(C(N)CO)nn3)CC2)n1 (stereo not given in full),.,.,.,-18,.,.
CCC(C)NC(=O)Cn1cnc2sc(C)c(S(=O)(=O)N3CCN(c4ncccn4)CC3)c2c1=O (stereo not given),-9,16*,-18,-28,0,1
O=C(O)COc1ccc(/C=C/c2nc3ccc([N+](=O)[O-])cc3s2)cc1,-12,4,7,-5,.,.
Cc1ccc(/C=C/C(=O)NCCCc2ccccc2)cc1,-12,19*,-5,-1,0,-1
O=C(N/N=C1\CC(c2ccccc2)Oc2ccccc21)c1cccnc1 (stereo not given),-16,12*,-33,-31,0,0
CC(NC(=O)Cn1cc([N+](=O)[O-])cn1)c1ccc(C(C)(C)C)cc1 (stereo not given),.,.,.,3,.,.
Cc1ccc(O)c(C(CC(=O)NCc2ccco2)c2ccccc2)c1 (stereo not given),-5,11*,3,-11,0,2
COc1cccc(-c2ncc3ccccc3c2COC(=O)CCCC(=O)O)c1,.,.,.,4,.,.
C=CCn1c(SCC(=O)Nc2cc(C)ccc2OC)nnc1-c1ccco1,-25,15*,12,.,0,3
CCN(CC)CCNC(=O)Cc1nn(Cc2ccccc2)c(=O)c2ccccc12,.,-2,-20,22,0,.
CCCCn1c(N2CCC(Cc3ccccc3)CC2)nc2c1c(=O)[nH]c(=O)n2C,-13,13*,21,-8,0,2
COCCCNCCOCCOc1ccc(Cl)cc1C(C)(C)C,-10,-4,-3,-20,0,.
COc1ccc(CN2CCC(=O)N(CCO)CC2)cc1OC,.,.,.,-23,.,.
COc1ccc(C(=O)NC2CC3CCCC(C2)N3Cc2ccccc2)cc1OC (stereo not given),.,.,.,-7,.,.
CCOCCn1c(CN2CCN(c3ccccc3)CC2)nc2c1c(=O)n(C)c(=O)n2C,.,11*,.,-9,0,-1
Brc1ccc(C[n+]2ccccc2)cc1,.,.,.,12,.,.
CCOc1ccc(-c2[nH]ncc2-c2csc(C)n2)c(O)c1,-11,-3,-6,-6,0,.
COc1cccc(NC(=O)Nc2ccc(CC(=O)O)cc2)c1,-10,1,17,.,0,.
Cc1occc1C(=O)NC(C)CCc1ccccc1 (stereo not given),4,1,-13,.,0,.
O=C(O)c1ccc(NC(=O)c2cn(-c3ccccc3)nc2-c2cccc(Cl)c2)cc1,.,.,.,5,.,.
Cc1cc(N/N=C/c2ccc(F)cc2)nc(NCc2ccccc2)n1,-101,12*,7,9,.,-6
COc1cc(OC)cc(C(=O)Nc2ccc(-c3nc4ccccc4o3)cc2)c1,14,-1,-126,-31,0,.
O=C(NNC(=O)c1ccc(Cl)cc1Cl)Nc1ccccc1,-1,3,22,.,0,.
